V-ATPase pHluor – yeast V-ATPase proton transport regulation by pHLuorin | S. cerevisiae, pHLuorin cytosolic pH fluorescence | response, % at 10 µM | 350,000 compounds, 0.37% hits; in the data active = response mostly above about 7.3%, no sharp cut-off; inactive = mostly below about 5.4%; also: actives read high
ABCB6 inh MLPCN – blocks the human ABCB6 transporter; Q9NP58; K562-ABCB6 porphyrin accumulation, flow cytometry, 1 h; hits give low values; fluorescence ratio to DMSO, % at 10 µM; 360,000 compounds, 0.19% hits;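 active = fluorescence ratio to DMSO below 75%, the collection mean minus 3 SD; inconclusive = too few cells collected in the well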;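 also: signal is porphyrin accumulated inside mitochondria; lower ratio means ABCB6 inhibition with less porphyrin fluorescence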
p-CIP stab down – p/CIP protein destabilization; Q05BA5; F442A p/CIP-EGFP cells, EGFP fluorescence, 16 h; decrease of EGFP signal, % at 10 µM; 290,000 compounds, 0.01% hits; AID 1984;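 active = EGFP signal decrease of at least 30% at 10 µM or well 3 SD below plate mean, unless failing retest; inactive = the rest, including hits failing retest or dose response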
Dynein transport – dynein cargo transport inhibition. z-score, hits read low. 3617.4 mouse cells, GR-EGFP nuclear translocation imaging; test concentration mostly 20 µM; stimulated with dexamethasone, 1 µM; hits give low values. 220,000 compounds, 0.47% hits;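 active = plate z-score of nuclear minus cytoplasmic receptor signal below a set negative limit, without overly bright fluorescence or cell loss, cut at about -3.5 in these data, passing the limit was not always enough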;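 also: z-score of nuclear minus cytoplasmic ring GR-EGFP intensity difference per well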
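Medium: Induction medium lacking tetracycline, stripped serum | Probe or stimulus: 1.0 µM final dexamethasone stimulus | Schedule: 48 h induction, then 1 h compound, then 30 min agonist, 37 °C | Signal: Automated 10x imaging of fixed Hoechst-stained cells | Evaluation: Per-cell GR-EGFP intensity, nucleus versus surrounding cytoplasmic ring, well-averaged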
Cl transport mod – KCC2 (human) Cl- transport modulation | Q9H2X9 | KCC2 cells, thallium flux FluoZin-2 fluorescence | B-score of Tl+ flux slope (higher = more flux/activation; lower = inhibition) at 10 µM | AID 1456 | 190,000 compounds, 2.2% hits;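 active = thallium flux slope and its plate-corrected score both differing from the plate sample mean at a set confidence after two filtering rounds, in either direction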;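 also: slope of fluorescence scaled to starting intensity during 10 to 20 s after thallium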
KCC2 sec1 – KCC2 (human) modulation, secondary assay; HEK293-KCC2, thallium flux, FluoZin2 fluorescence; hits give high values; 3,700 compounds, 15% hits; normalised thallium flux (F/F0 slope) at 10 µM; shares compounds with Cl transport mod;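 active = thallium flux slope above the same plate's solvent-only control mean plus 3 SD; inconclusive = the two replicate wells disagree; inactive = no significant difference from solvent-only control wells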
KCC2 bumet counter – thallium flux despite bumetanide block in KCC2 cells, secondary assay 3. HEK293-KCC2 + bumetanide/ouabain, thallium flux FluoZin2; hits give high values. normalized thallium flux at 10 µM. shares compounds with Cl transport mod. 3,700 compounds, 49% hits;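 active = thallium entry rate above the same plate's blocked-transporter control wells by more than 3 SD; inconclusive = the two repeat wells disagree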;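 also: raw slope of fluorescence over initial fluorescence between 10 and 20 s after thallium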
KCC2 sec2 – KCC2 (human) modulation, second secondary assay; shares compounds with Cl transport mod; HEK293-KCC2, thallium flux FluoZin2 fluorescence; actives lie on both sides; F/F0 rise rate, 10–20 s post-thallium; normalized thallium flux at 10 µM; 3,700 compounds, 23% hits; AID 1715;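 active = thallium flux slope more than 3 SD above or below the plate's solvent-only control mean, mostly below; inconclusive = the two repeat wells disagreed; inactive = no significant shift from solvent-only controls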
HEK counter1 – acts in parental HEK cells, KCC2 counter-screen | shares compounds with Cl transport mod | HEK293 parental cells, thallium flux FluoZin2, ouabain; baseline-ratio fluorescence slope, 10–20 s after thallium | thallium flux rate (normalised fluorescence) at 10 µM | 3,700 compounds, 46% hits;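 active = thallium flux rate significantly above the same plate's solvent-only control wells, beyond their mean plus 3 SD; inconclusive = the two replicate wells gave conflicting results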
KCC2 retest ouab – modulates human KCC2 on retest with ouabain. shares compounds with Cl transport mod. HEK293-KCC2, thallium flux FluoZin2 fluorescence; bidirectional: low = inhibitor, high = activator. raw Tl+ flux slope (below DMSO = inhibition, above = activation) at 10 µM. 3,700 compounds, 48% hits;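 active = thallium flux slope beyond 3 SD from same-plate DMSO control mean in most replicates, usually higher, sometimes lower; inconclusive = repeat tests gave conflicting results; inactive = no significant difference from controls in most replicates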;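 also: slope of initial-normalized fluorescence between seconds 10 and 20 after thallium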
HEK293 Tl flux2 – parental HEK flux effect, counter-screen 2; HEK293 parental, thallium flux FluoZin-2 fluorescence slope; thallium flux slope at 10 µM; shares compounds with Cl transport mod; 3,700 compounds, 33% hits;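 active = thallium flux slope above the same plate's solvent-control mean plus 3 SD in both duplicate wells; inconclusive = duplicate wells that disagreed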;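 also: run without ouabain in cells lacking the KCC2 cotransporter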
A number is an active result. Shown is part of a subset that was picked to be rich in hits.

Screening CN(Cc1ccc(Cl)cc1)C(C(=O)NC1CCCCC1)c1ccnc2ccccc12 (stereo not given) returned ABCB6 inh MLPCN inactive.
N=C1SCC(=O)N1c1ncc(Cc2cccc(Cl)c2)s1 was read as V-ATPase pHluor inactive, ABCB6 inh MLPCN inactive, p-CIP stab down inactive, Dynein transport inactive, Cl transport mod 8.07, KCC2 sec1 inconclusive, KCC2 bumet counter 0.0189, KCC2 sec2 inactive, HEK counter1 0.0203, KCC2 retest ouab 0.0311 and HEK293 Tl flux2 inconclusive.
For Cc1ccsc1/C=N/Nc1nc(Cl)c(Cl)cc1Cl the results were V-ATPase pHluor inactive, ABCB6 inh MLPCN inactive, p-CIP stab down inactive, Dynein transport inactive and Cl transport mod inactive.
CC(=O)Nc1nc(=S)ss1 was read as V-ATPase pHluor inactive, ABCB6 inh MLPCN inactive, p-CIP stab down inactive and Dynein transport inactive.
For COc1ccc(NC(=S)NC(=O)c2csnn2)cc1 the results were V-ATPase pHluor inactive, ABCB6 inh MLPCN inactive, p-CIP stab down inactive, Dynein transport inactive, Cl transport mod 138, KCC2 sec1 0.089, KCC2 bumet counter 0.11, KCC2 sec2 0.12, HEK counter1 0.13, KCC2 retest ouab 0.12 and HEK293 Tl flux2 0.12.
`CN(C)c1ccc(NC(=O)c2sc(SCC(=O)Nc3ccc(Br)cc3)nc2N)cc1` gave V-ATPase pHluor inactive, ABCB6 inh MLPCN inactive, p-CIP stab down inactive and Dynein transport inactive.
Screening CCOC(=O)CNC(=O)C(CO)NC(=O)OCc1ccccc1 (stereo not given) returned V-ATPase pHluor inactive, ABCB6 inh MLPCN inactive, p-CIP stab down inactive, Dynein transport inactive and Cl transport mod inactive.
Screening O=C(COc1ccc2ccccc2c1)N/N=C/c1ccccn1 returned V-ATPase pHluor inactive, ABCB6 inh MLPCN inactive, p-CIP stab down inactive, Dynein transport inactive, Cl transport mod -3.78, KCC2 sec1 inactive, KCC2 bumet counter inactive, KCC2 sec2 0.0249, HEK counter1 inactive, KCC2 retest ouab inconclusive and HEK293 Tl flux2 inactive.
Screening C=C1C(=O)[C@]23C[C@H]1CCC2[C@]1(C)C(=O)CC[C@@](C)(C(=O)O)C1C[C@@H]3O (stereo not given in full) returned ABCB6 inh MLPCN inactive.
`OC(c1ccc(F)c(F)c1)c1nc(-c2cnc3ccccc3c2)cs1` (stereo not given) gave ABCB6 inh MLPCN inactive.
For [O-][n+]1cccc2c(Br)cc(Br)c(O)c21 the results were V-ATPase pHluor inactive, ABCB6 inh MLPCN inactive, p-CIP stab down inactive, Dynein transport inactive, Cl transport mod 29, KCC2 sec1 inactive, KCC2 bumet counter 0.073, KCC2 sec2 0.047, HEK counter1 0.047, KCC2 retest ouab 0.064 and HEK293 Tl flux2 0.034.
Screening O=C(Nc1nc(-c2ccncc2)cs1)c1ccco1 returned V-ATPase pHluor inactive, ABCB6 inh MLPCN inactive, p-CIP stab down inactive, Dynein transport inactive, KCC2 sec1 inactive, KCC2 bumet counter inactive, KCC2 sec2 inactive, HEK counter1 inactive, KCC2 retest ouab inactive and HEK293 Tl flux2 inactive.
For Cc1ccc(/C=N/n2c(C3CCCCC3)n[nH]c2=S)s1 the results were V-ATPase pHluor inactive, ABCB6 inh MLPCN inactive, p-CIP stab down inactive, Dynein transport inactive, Cl transport mod 7.3, KCC2 sec1 inactive, KCC2 bumet counter 0.022, KCC2 sec2 inactive, HEK counter1 0.011, KCC2 retest ouab inactive and HEK293 Tl flux2 inconclusive.
For Cc1nccc(-c2cccc(N/N=C(\C#N)C(=O)c3ccccc3)c2)n1 the results were V-ATPase pHluor inactive, ABCB6 inh MLPCN inactive, p-CIP stab down inactive, Dynein transport inactive, Cl transport mod -5.09, KCC2 sec1 inconclusive, KCC2 bumet counter 0.0358, KCC2 sec2 inactive, HEK counter1 0.0146, KCC2 retest ouab inactive and HEK293 Tl flux2 0.0115.
For O=C(Oc1ccc(Cl)c2cccnc12)c1cccc([N+](=O)[O-])c1 the results were V-ATPase pHluor inactive, ABCB6 inh MLPCN inactive, p-CIP stab down inactive, Dynein transport inactive and Cl transport mod inactive.
`CCSc1ccccc1C(=O)N1CCCC1` gave V-ATPase pHluor inactive, ABCB6 inh MLPCN inactive, p-CIP stab down inactive and Dynein transport inactive.
For O=C1CC(c2ccccc2)=NN1c1nc(-c2ccccc2)cs1 the results were V-ATPase pHluor inactive, ABCB6 inh MLPCN inactive, p-CIP stab down inactive, Dynein transport inactive, Cl transport mod 9.67, KCC2 sec1 0.0133, KCC2 bumet counter 0.0391, KCC2 sec2 inactive, HEK counter1 0.013, KCC2 retest ouab 0.0345 and HEK293 Tl flux2 inconclusive.
`Cc1ccc2nc(-c3ccc(F)cc3)c(CC3CCCCC3)n2c1` gave ABCB6 inh MLPCN inactive.
Screening COC(=O)C1CCN(Cc2cn(-c3ccccc3)nc2-c2ccc3c(c2)OCO3)CC1 returned V-ATPase pHluor inactive, ABCB6 inh MLPCN inactive, p-CIP stab down inactive, Dynein transport inactive, Cl transport mod -5.83, KCC2 sec1 inactive, KCC2 bumet counter inactive, KCC2 sec2 inactive, HEK counter1 inactive, KCC2 retest ouab inactive and HEK293 Tl flux2 inactive.
Screening CCOC(=O)c1cn(-c2ccc(F)c(F)c2)c2c(F)c(F)c(F)c(F)c2c1=O returned p-CIP stab down inactive and Dynein transport inactive.
Cc1ccc(NC(=S)NC(=O)c2ccc(Br)o2)c(C)c1 was read as V-ATPase pHluor inactive, ABCB6 inh MLPCN inactive, p-CIP stab down inactive, Dynein transport inactive, Cl transport mod 55, KCC2 sec1 0.021, KCC2 bumet counter 0.13, KCC2 sec2 0.044, HEK counter1 0.069, KCC2 retest ouab 0.11 and HEK293 Tl flux2 0.018.

High-throughput results from PubChem BioAssay.
